From the array DNA melting data of Ke et al. (doi:10.1101/2024.01.08.574731)

Tests used:
[1] = folding enthalpy; higher = less favourable; fluorescence melt of hairpins on a sequencing array, two-state fit; settings: sodium 0.088 M
Method in brief: (§1)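 With Cy3 and quencher oligos annealed, library hairpins on a sequenced MiSeq flow cell were imaged for Cy3 fluorescence in 50 mM Na-HEPES pH 8.0, 25 mM NaCl, in 2.5 °C steps up to 60 °C. Melting temperature and folding enthalpy were derived from bootstrapped two-state fits of signals normalised to pre-quench Cy3 and to control constructs. Four replicates were combined by inverse variance, with fitted temperatures raised by 9.35 °C to match UV melts.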

[2] = melting temperature; fluorescence melt of hairpins on a sequencing array, two-state fit, raised by 9.35 °C to match UV melts; settings: sodium 0.088 M
Method in brief: as §1

Sequence | folding enthalpy [1] [kJ/mol] | Tm [2] [°C]
GATCGACGGATCGATC ((((((....)))))) | -121 | 51.1
GATCTCGCTCGAGATC ((((((....)))))) | -187 | 57.5
GTCTTGGCGAAAGCCGAC (((..(((....)))))) | -41.7 | 37.5
GGTTCAGGAAACCGAACC (((((.(....).))))) | -111 | 47.8
GTAGATGGAAACATCTAC (((((((....))))))) | -173 | 55.5
GGAGATGGAAACATCTCC (((((((....))))))) | -159 | 65
GATCGACTTGTCGATC ((((((....)))))) | -181 | 68.3
GGTCCTCGAAAGAGAACC (((.(((....))).))) | -135 | 46.8
GGAGCGGCGAAAGCCTCC (((..(((....)))))) | -57.7 | 39.5
GATCAGTCGCCTGATC ((((((....)))))) | -239 | 51.5
GACAGCGAAAGCTCGTC ((((((....))).))) | -82.2 | 50.5
GCGACTGATCGC ((((....)))) | -91.8 | 46.8
GATCCGTTGTCGGATC ((((((....)))))) | -186 | 59.4
GCATTCGAAAGAAGGTGC ((((((....)))..))) | -92.8 | 36.7
GCTTCCGGAAACGGAGGC ((.((((....)))).)) | -152 | 54.6
GATCCTCTGCAGGATC ((((((....)))))) | -155 | 50.7
GCCGGACCGAAAGGTGGC (((..(((....)))))) | -113 | 53.4
GCCTACGGAAACACAGGC ((((..(....)..)))) | -97.6 | 34.6
GTCTCTACGAAAGTAGAC (((..(((....)))))) | -46.8 | 33.2
GGAGACGAAAGTCATCC ((((((....))).))) | -72.4 | 45.5
GATCACAAGGGTGATC ((((((....)))))) | -152 | 55.9
GATCTACGACTAGATC ((((((....)))))) | -134 | 35
GCGACAGGTCGC ((((....)))) | -113 | 56.2

Sequence | folding enthalpy [1] [kJ/mol] | Tm [2] [°C]
GCTGTGCGAAAGCAGGGC ((..(((....)))..)) | -88.2 | 50.3
GCACTGCGAAAGCTATGC (((..((....))..))) | -70 | 40.3
GCATGGCGAAAGCCCTGC (((.(((....))).))) | -189 | 53
GTATTACGAAAGTATAC (((.(((....)))))) | -75.5 | 32.5
GATCTTAGAGAAGATC ((((((....)))))) | -88.4 | 37.7
GATGCCGAAAGGCCAATC ((((((....)))..))) | -37 | 29.4
GCTTAAGGAAACTTAAGC (((((((....))))))) | -166 | 53.2
GATCCAATAGTGGATC ((((((....)))))) | -129 | 46.6
GCATGGACGAAAGTCTGC (((..(((....)))))) | -80.1 | 43
GCTAATACGAAAGTAAGC (((..(((....)))))) | -59 | 29.5
GGCATTCGAAAGAACGCC (((.(((....))).))) | -189 | 50.6
GGTTTGGGAAACCAAGTC (..((((....))))..) | -64.5 | 28.1
GAGAGTGGAAACGTTCTC ((((..(....)..)))) | -60.1 | 33.9
GTGGTGGGAAACTGCCAC ((((..(....)..)))) | -122 | 49.1
CTTACGAAAGTAAG (((((....))))) | -80.7 | 49.2
GTCCCCGGAAACGGGAAC ((.((((....)))).)) | -63.2 | 46.4
GACGGGGGAAACCCCATC ((.((((....)))).)) | -61.5 | 37
GCCCTGACGAAAGTCGGC (((..(((....)))))) | -56.9 | 48.9
GGTATGCGAAAGCACACC (((.(((....))).))) | -116 | 49.7
GGATACCGAAAGGTCTCC (((.(((....))).))) | -106 | 47.6
GAATACGGAAACGTATCC (.(((((....))))).) | -65.9 | 35.1
GCTGGAGGAAACTTCGGC ((.(.((....)).).)) | -124 | 37.2
GATCATATGATGATC ((((((...)))))) | -131 | 48.1

Sequence | folding enthalpy [1] [kJ/mol] | Tm [2] [°C]
GATCTTACGTAAGATC ((((((....)))))) | -264 | 48.3
GCTAAGCGAAAGCATAGC ((((.((....)).)))) | -113 | 54.8
GATCGACGTATCGATC ((((((....)))))) | -236 | 51.2
GTCGGGAAACCGAC (((((....))))) | -101 | 66
GTTAGCGGAAACGCTAGC (.(((((....))))).) | -67.5 | 49.3
GTATAGAAATATAC (((((....))))) | -33.2 | 23.1
GATGTTGGAAACAATATC (((.(((....))).))) | -113 | 37.5
GCGTTGATACGC ((((....)))) | -96.4 | 53.1
GATCATTGTGATGATC ((((((....)))))) | -181 | 51
GACTTCCGAAAGGACGTC (((.(((....))).))) | -135 | 48.9
GATCGGTAGACCGATC ((((((....)))))) | -172 | 57
GATCTGAAGTCAGATC ((((((....)))))) | -163 | 47.7
GCGGTGCGAAAGCTACGC (((..((....))..))) | -140 | 63.9
GATCCACGTATGGATC ((((((....)))))) | -133 | 51.6
GCCTCCGAAAGGAATGGC ((((((....)))..))) | -96.3 | 49.9
GATCAATATTTGATC ((((((...)))))) | -117 | 41.9
GATCTGGTAGCAGATC ((((((....)))))) | -153 | 52.2
GATAAGCCGAAAGGCATC (((..(((....)))))) | -38.5 | 32
GCAAGGCGAAAGCCAGGC ((..(((....)))..)) | -78.8 | 52.2
GAGTCCGAAAGGACGCTC ((((((....)))..))) | -57 | 64.2
GACGACGGAAACGTTGTC (((.(((....))).))) | -180 | 55
GGTTAGGCGAAAGCCACC (((..(((....)))))) | -52.1 | 42.9
CGGACGGAAACGTTACCG ((((((....)))..))) | -86.2 | 36.3

Sequence | folding enthalpy [1] [kJ/mol] | Tm [2] [°C]
GTGCTCGAAAGAGATCAC ((((((....)))..))) | -57 | 30.9
GTAAAGGGAAACCTTTAC (((((((....))))))) | -172 | 51.3
GTGATCGCGAAAGCGCAC (((..(((....)))))) | -52.5 | 35.6
GGCAGTCGAAAGACCGCC (((.(((....))).))) | -146 | 58
GTGTCCGGAAACGGGTAC ((..(((....)))..)) | -83.8 | 42.4
GCTAGGCCGAAAGGCAGC (((..(((....)))))) | -63.3 | 47.8
GAGAACGAAAGTTGGCTC ((((((....)))..))) | -79.7 | 30.6
GCTATCGAAAGATAGC ((((((....)))))) | -163 | 66.4
GCGCCTGGAAACAAGCGC ((((.((....)).)))) | -174 | 52.8
GGACGCGAAAGCGCCTCC ((((((....)))..))) | -48.4 | 60.2
GTCGTCGAAAGACCAGAC ((((((....)))..))) | -69.3 | 34.9
GAGTTAGGAAACTAGCTC (((.(((....))).))) | -121 | 40.4
GTGCTCGAAAGAGGCAC ((((((....))).))) | -103 | 55.2
GATGTGGGAAACCACATC (((((((....))))))) | -176 | 60.9
GATCCTGCCGAGGATC ((((((....)))))) | -134 | 53
GAATCAGGAAACCGATTC (((((.(....).))))) | -110 | 37.8
GCACGCCGAAAGGCATGC (((.(((....))).))) | -117 | 60.5
GCGTCAGGAAACCGACAC (.(((.(....).))).) | -67.1 | 27.4
GGGCTCCGAAAGGAACCC (((.(((....))).))) | -185 | 56.5
GATCATCAACATGATC ((((((....)))))) | -119 | 42.6
GTGGGAGGAAACTCTCAC (((.(((....))).))) | -164 | 48.7
GGTGCCGAAAGGCAAACC ((((((....)))..))) | -60.9 | 50.9
GGTACGACGAAAGTCACC (((..(((....)))))) | -56.1 | 32.9
